Reference: ChEMBL document CHEMBL1155442, “Click chemistry approach to new N-substituted aminocyclitols as potential pharmacological chaperones for Gaucher disease” (J Med Chem, 2010)
The source made the active and inactive calls. The rule behind the calls is not given here.

Experiments:
[1] = biological target: T1, Lysosomal acid glucosylceramidase (Homo sapiens) (UniProt P04062); assay: Binding affinity to recombinant beta-glucocerebrosidase assessed as enzymatic activity at 100 uM after 20 mins by thermal stabilization assay relative to control
T1 sequence (whole entry): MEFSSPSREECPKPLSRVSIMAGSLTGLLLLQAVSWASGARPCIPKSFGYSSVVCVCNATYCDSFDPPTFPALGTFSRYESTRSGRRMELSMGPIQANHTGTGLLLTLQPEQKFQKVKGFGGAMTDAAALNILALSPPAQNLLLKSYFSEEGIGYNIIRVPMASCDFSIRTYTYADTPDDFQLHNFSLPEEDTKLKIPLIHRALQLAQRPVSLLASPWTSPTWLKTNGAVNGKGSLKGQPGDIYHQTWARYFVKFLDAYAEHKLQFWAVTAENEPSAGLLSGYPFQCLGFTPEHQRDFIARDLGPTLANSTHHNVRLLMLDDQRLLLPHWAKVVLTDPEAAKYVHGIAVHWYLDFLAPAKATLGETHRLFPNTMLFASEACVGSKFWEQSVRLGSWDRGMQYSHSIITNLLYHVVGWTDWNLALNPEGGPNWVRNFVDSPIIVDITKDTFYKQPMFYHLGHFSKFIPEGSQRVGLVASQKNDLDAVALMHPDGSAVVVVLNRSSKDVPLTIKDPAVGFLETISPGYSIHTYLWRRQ

[2] = system: Oryza sativa; assay: Inhibition of rice alpha-galactosidase at 0.1 mM
[3] = biological target: T2, Lysosomal acid glucosylceramidase (Homo sapiens, UniProt P04062); assay: Inhibition of recombinant beta-glucocerebrosidase at pH 7.4 after 10 mins by fluorimetry
T2 sequence (P04062 whole entry): T1 sequence (whole entry)

[4] = biological target: T1, Lysosomal acid glucosylceramidase (Homo sapiens); assay: Binding affinity to recombinant beta-glucocerebrosidase assessed as enzymatic activity at 25 uM after 60 mins by thermal stabilization assay relative to control
Method in brief: (§1)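 Recombinant GCase (imiglucerase, 2 mg/mL aliquots) held at pH 7.4 and 48 °C with 0 (control) or 10–150 μM compound. At 20, 40 or 60 min, acetate-phosphate buffer (pH 5.0) and 4 mM 4-methylumbelliferyl β-D-glucoside in McIlvaine pH 5.2 added. Incubated 10 min at 37 °C with 0.1% Triton X-100 and 0.2% taurodeoxycholic acid. Stopped with glycine pH 10.6; 4-MU fluorescence read. Activity expressed relative to enzyme at 37 °C.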

[5] = biological target: T3, Beta-galactosidase (Bos taurus) (UniProt Q58D55); assay: Inhibition of bovine liver beta-galactosidase at 0.1 mM
T3 sequence (whole entry): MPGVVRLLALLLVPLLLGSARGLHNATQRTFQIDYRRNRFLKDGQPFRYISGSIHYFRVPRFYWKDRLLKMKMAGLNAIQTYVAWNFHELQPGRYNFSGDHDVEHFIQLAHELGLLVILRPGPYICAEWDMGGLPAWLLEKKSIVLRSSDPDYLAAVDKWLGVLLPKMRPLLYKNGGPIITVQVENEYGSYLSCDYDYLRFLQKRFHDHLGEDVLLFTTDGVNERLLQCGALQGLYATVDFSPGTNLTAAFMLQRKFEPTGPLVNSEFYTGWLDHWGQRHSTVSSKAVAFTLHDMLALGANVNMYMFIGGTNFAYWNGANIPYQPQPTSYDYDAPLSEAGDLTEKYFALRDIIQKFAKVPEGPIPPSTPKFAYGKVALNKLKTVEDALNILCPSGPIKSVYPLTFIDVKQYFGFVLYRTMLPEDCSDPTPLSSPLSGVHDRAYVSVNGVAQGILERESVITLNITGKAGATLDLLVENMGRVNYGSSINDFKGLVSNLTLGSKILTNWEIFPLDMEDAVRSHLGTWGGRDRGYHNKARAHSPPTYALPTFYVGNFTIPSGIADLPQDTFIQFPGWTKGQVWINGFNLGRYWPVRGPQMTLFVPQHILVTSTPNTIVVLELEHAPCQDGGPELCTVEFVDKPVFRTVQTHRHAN

[6] = biological target: T1, Lysosomal acid glucosylceramidase (Homo sapiens); assay: Binding affinity to recombinant beta-glucocerebrosidase assessed as enzymatic activity at 150 uM after 20 mins by thermal stabilization assay relative to control
[7] = biological target: T1, Lysosomal acid glucosylceramidase (Homo sapiens); assay: Binding affinity to recombinant beta-glucocerebrosidase assessed as enzymatic activity at 50 uM after 40 mins by thermal stabilization assay relative to control
[8] = system: Oryza sativa; assay: Inhibition of rice alpha-glucosidase at 0.1 mM
[9] = biological target: T1, Lysosomal acid glucosylceramidase (Homo sapiens); assay: Binding affinity to recombinant beta-glucocerebrosidase assessed as enzymatic activity at 25 uM after 40 mins by thermal stabilization assay relative to control; method in brief: as §1
[10] = system: Prunus dulcis; assay: Inhibition of sweet almond beta-glucosidase at 0.1 mM
[11] = biological target: T1, Lysosomal acid glucosylceramidase (Homo sapiens); assay: Binding affinity to recombinant beta-glucocerebrosidase assessed as enzymatic activity at 150 uM after 60 mins by thermal stabilization assay relative to control
[12] = Selectivity index, ratio of CC50 for human fibroblast to Ki for beta-glucocerebrosidase
[13] = biological target: T1, Lysosomal acid glucosylceramidase (Homo sapiens); assay: Binding affinity to recombinant beta-glucocerebrosidase assessed as enzymatic activity at 10 uM after 60 mins by thermal stabilization assay relative to control; method in brief: as §1
[14] = biological target: T2, Lysosomal acid glucosylceramidase; assay: Inhibition of recombinant beta-glucocerebrosidase at pH 5.2 after 10 mins by fluorimetry
[15] = system: Saccharomyces cerevisiae; assay: Inhibition of yeast alpha-glucosidase at 0.1 mM
[16] = biological target: T1, Lysosomal acid glucosylceramidase (Homo sapiens); assay: Binding affinity to recombinant beta-glucocerebrosidase assessed as enzymatic activity at 25 uM after 20 mins by thermal stabilization assay relative to control; method in brief: as §1
[17] = Dissociation constant, pKa of the compound; type: physicochemical
[18] = biological target: T1, Lysosomal acid glucosylceramidase (Homo sapiens); assay: Binding affinity to recombinant beta-glucocerebrosidase assessed as enzymatic activity at 100 uM after 40 mins by thermal stabilization assay relative to control
[19] = biological target: T1, Lysosomal acid glucosylceramidase (Homo sapiens); assay: Binding affinity to recombinant beta-glucocerebrosidase assessed as enzymatic activity at 10 uM after 20 mins by thermal stabilization assay relative to control; method in brief: as §1
[20] = biological target: T1, Lysosomal acid glucosylceramidase (Homo sapiens); conditions: 0.1 to 0.25 uM
[21] = Cytotoxicity against human fibroblast at 300 uM after 24 hrs by MTT assay; type: cell-based
[22] = biological target: T2, Lysosomal acid glucosylceramidase; assay: Inhibition of recombinant beta-glucocerebrosidase after 10 mins by fluorimetry
Method in brief: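 Imiglucerase (0.1 mg/mL stock) in McIlvaine buffer, pH 5.2 or 7.4, with 0.2% sodium taurocholate and 0.1% Triton X-100. Preincubated 30 min at 37 °C with or without inhibitor. Then 4 mM 4-methylumbelliferyl-β-D-glucopyranoside added for 10 min at 37 °C. Stopped with glycine/NaOH pH 10.6; 4-MU read at ex 355/em 460 nm. IC50 from % activity vs log[I], at least five concentrations.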

[23] = biological target: T1, Lysosomal acid glucosylceramidase (Homo sapiens); assay: Inhibition of beta-glucocerebrosidase in human fibroblast at 20 uM after 24 hrs by fluorescence assay
Method in brief: (§2)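 Wild-type human fibroblasts exposed to compound for 24 h (10, 20 or 50 μM, as listed) with 5 mM substrate. Cellular GCase activity then measured.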

[24] = biological target: T1, Lysosomal acid glucosylceramidase (Homo sapiens); assay: Binding affinity to recombinant beta-glucocerebrosidase assessed as enzymatic activity at 50 uM after 20 mins by thermal stabilization assay relative to control
[25] = biological target: T1, Lysosomal acid glucosylceramidase (Homo sapiens); assay: Binding affinity to recombinant beta-glucocerebrosidase assessed as enzymatic activity at 100 uM after 60 mins by thermal stabilization assay relative to control
[26] = biological target: T2, Lysosomal acid glucosylceramidase; assay: Competitive inhibition of beta-glucocerebrosidase at pH 5.2 by Lineweaver-Burke plot analysis
[27] = biological target: T1, Lysosomal acid glucosylceramidase (Homo sapiens); assay: Inhibition of beta-glucocerebrosidase in human fibroblast at 50 uM after 24 hrs by fluorescence assay; method in brief: as §2
[28] = biological target: T1, Lysosomal acid glucosylceramidase (Homo sapiens); assay: Inhibition of beta-glucocerebrosidase in human fibroblast at 10 uM after 24 hrs by fluorescence assay; method in brief: as §2
[29] = biological target: T1, Lysosomal acid glucosylceramidase (Homo sapiens); assay: Binding affinity to recombinant beta-glucocerebrosidase assessed as enzymatic activity at 50 uM after 60 mins by thermal stabilization assay relative to control
[30] = biological target: T1, Lysosomal acid glucosylceramidase (Homo sapiens); assay: Binding affinity to recombinant beta-glucocerebrosidase assessed as enzymatic activity at 10 uM after 40 mins by thermal stabilization assay relative to control; method in brief: as §1
[31] = biological target: T1, Lysosomal acid glucosylceramidase (Homo sapiens); assay: Binding affinity to recombinant beta-glucocerebrosidase assessed as enzymatic activity at 150 uM after 40 mins by thermal stabilization assay relative to control

CCCCCCCCCCn1cc(CN[C@H]2[C@H](O)[C@@H](O)[C@H](O)[C@@H](O)[C@@H]2O)nn1
fold change (FC) [1]: 2.91
inhibition [2]: inactive
IC50 [3]: 90 nM
fold change (FC) [4]: 10.2
inhibition [5]: inactive
fold change (FC) [6]: 3.24
fold change (FC) [7]: 8.33
inhibition [8]: inactive
fold change (FC) [9]: 5.95
inhibition [10]: inactive
fold change (FC) [11]: 25.9
Selectivity Index [12]: >=3300
fold change (FC) [13]: 4.19
IC50 [14]: 100 nM
inhibition [15]: inactive
fold change (FC) [16]: 2.21
pKa [17]: 7.1
fold change (FC) [18]: 8.88
fold change (FC) [19]: 1.55
inhibition [20]: Active
Activity [21]: Non-toxic
IC50 [22]: 93.3 nM
inhibition [23]: 71%
fold change (FC) [24]: 2.7
fold change (FC) [25]: 20.9
Ki [26]: 90 nM
inhibition [27]: 90%
inhibition [28]: 58%
fold change (FC) [29]: 17.2
fold change (FC) [30]: 3.56
fold change (FC) [31]: 10.5
